pIC50: −log10 of the molar value. The source made the active and inactive calls. No cut-off for these calls is given here.
Legend:
MCF7 [1] = test: Cytotoxicity against human MCF7 cells assessed as cell viability at 10 uM measured after 48 hrs by WST-1 assay relative to control; assay type: functional; conditions: read-out: Activity
Method in brief: (§1)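 Ten-line human panel (9 cancer, 1 non-cancerous). Cells were seeded at a pre-established optimal density (500–30 × 10³ per well) and settled overnight. Compounds came from 10 mM DMSO stocks and were tested at two concentrations. WST-1 readout followed the manufacturer's protocol at the end of cultivation. Viability is expressed as % of untreated control cells, mean of three independent experiments.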

MOLT-4 [2] = test: Radioprotective activity against gamma irradiation-induced apoptosis in human MOLT-4 cells assessed as viable cells at 100 uM pretreated with compound for 1 hr followed by gamma irradiation and measured after 24 hrs by annexinV/propidium iodide staining based flow cytometry (reference value: 40 %); assay type: functional; conditions: MOLT-4, light or radiation study, time 25 hrs, read-out: Activity
MOLT-4 [3] = test: Cytotoxicity against human MOLT-4 cells assessed as cell viability at 100 uM measured after 48 hrs by WST-1 assay relative to control; assay type: functional; conditions: read-out: Activity; method in brief: as §1
A549 [4] = test: Cytotoxicity against human A549 cells assessed as maximum tolerated concentration incubated for 24 hrs by MTT assay; assay type: functional
Method in brief: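 A-549 cells in DMEM with 10% FBS and 1% penicillin-streptomycin, left to attach overnight. Compounds made up in PBS, serially diluted in DMEM, incubated 24 h, then viability read by MTT reduction against untreated controls on each plate. MTC taken as the highest concentration showing no significant difference from non-treated control (t-test).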

SAOS-2 [5] = test: Cytotoxicity against human SAOS-2 cells assessed as cell viability at 100 uM measured after 48 hrs by WST-1 assay relative to control; assay type: functional; conditions: read-out: Activity; method in brief: as §1
A549 [6] = test: Cytotoxicity against human A549 cells assessed as cell viability at 100 uM measured after 48 hrs by WST-1 assay relative to control; assay type: functional; conditions: read-out: Activity; method in brief: as §1
A2780 [7] = test: Cytotoxicity against human A2780 cells assessed as cell viability at 10 uM measured after 48 hrs by WST-1 assay relative to control; assay type: functional; conditions: read-out: Activity; method in brief: as §1
A549 [8] = test: Cytotoxicity against human A549 cells assessed as cell viability at 10 uM measured after 48 hrs by WST-1 assay relative to control; assay type: functional; conditions: read-out: Activity; method in brief: as §1
MCF7 [9] = test: Cytotoxicity against human MCF7 cells assessed as cell viability at 100 uM measured after 48 hrs by WST-1 assay relative to control; assay type: functional; conditions: read-out: Activity; method in brief: as §1
A2780 [10] = test: Cytotoxicity against human A2780 cells assessed as cell viability at 100 uM measured after 48 hrs by WST-1 assay relative to control; assay type: functional; conditions: read-out: Activity; method in brief: as §1
HeLa [11] = test: Cytotoxicity against human HeLa cells assessed as cell viability at 10 uM measured after 48 hrs by WST-1 assay relative to control; assay type: functional; conditions: read-out: Activity; method in brief: as §1
HT-29 [12] = test: Cytotoxicity against human HT-29 cells assessed as cell viability at 100 uM measured after 48 hrs by WST-1 assay relative to control; assay type: functional; conditions: read-out: Activity; method in brief: as §1
A549 [13] = test: Cytotoxicity against human A549 cells assessed as reduction in cell viability incubated for 24 hrs by MTT assay; assay type: functional, cell-based; conditions: A549, 24 h
Method in brief: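 A-549 cells in DMEM with 10% FBS and 1% penicillin-streptomycin were attached overnight. Compounds were prepared in PBS and serially diluted in DMEM, then incubated 24 h. Viability was read by colorimetric MTT reduction against an untreated control on each plate (100%). IC50 came from four-parameter nonlinear regression of the log concentration-response curve, mean ± SEM. MTC is the highest concentration not differing from control (t-test).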

[14] = Cytotoxicity against human MRC5 cells assessed as cell viability at 100 uM measured after 48 hrs by WST-1 assay relative to control; assay type: cell-based; conditions: read-out: Activity; method in brief: as §1
HT-29 [15] = test: Cytotoxicity against human HT-29 cells assessed as cell viability at 10 uM measured after 48 hrs by WST-1 assay relative to control; assay type: functional; conditions: read-out: Activity; method in brief: as §1
HeLa [16] = test: Cytotoxicity against human HeLa cells assessed as cell viability at 100 uM measured after 48 hrs by WST-1 assay relative to control; assay type: functional; conditions: read-out: Activity; method in brief: as §1
PANC-1 [17] = test: Cytotoxicity against human PANC-1 cells assessed as cell viability at 10 uM measured after 48 hrs by WST-1 assay relative to control; assay type: functional; conditions: read-out: Activity; method in brief: as §1
MOLT-4 [18] = test: Cytotoxicity against human MOLT-4 cells assessed as cell viability at 10 uM measured after 48 hrs by WST-1 assay relative to control; assay type: functional; conditions: read-out: Activity; method in brief: as §1
Jurkat [19] = test: Cytotoxicity against human Jurkat cells assessed as cell viability at 10 uM measured after 48 hrs by WST-1 assay relative to control; assay type: functional; conditions: read-out: Activity; method in brief: as §1
Jurkat [20] = test: Cytotoxicity against human Jurkat cells assessed as cell viability at 100 uM measured after 48 hrs by WST-1 assay relative to control; assay type: functional; conditions: read-out: Activity; method in brief: as §1
PANC-1 [21] = test: Cytotoxicity against human PANC-1 cells assessed as cell viability at 100 uM measured after 48 hrs by WST-1 assay relative to control; assay type: functional; conditions: read-out: Activity; method in brief: as §1
SAOS-2 [22] = test: Cytotoxicity against human SAOS-2 cells assessed as cell viability at 10 uM measured after 48 hrs by WST-1 assay relative to control; assay type: functional; conditions: read-out: Activity; method in brief: as §1
[23] = Cytotoxicity against human MRC5 cells assessed as cell viability at 10 uM measured after 48 hrs by WST-1 assay relative to control; assay type: cell-based; conditions: read-out: Activity; method in brief: as §1
Mus musculus [24] = test: Radioprotective activity in C57Bl/6 mouse assessed as increase in absolute B-lymphocytes at 100 mg/kg, ip pretreated with compound for 5 min followed by gamma irradiation at 8.5 Gy and measured after 12 to 30 days by flow cytometry; assay type: functional, organism-based
Method in brief: (§2)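 C57Bl/6 mice receive 100 mg/kg i.p. 5 min before a single 8.5 Gy ⁶⁰Co γ dose. At 7, 12 and 30 days post-irradiation, 100 µl peripheral blood is stained with anti-CD3ε, CD19 and NK1.1 antibodies for 30 min at 4 °C in the dark. Samples are washed twice and analysed by flow cytometry for T, B and NK cells. Mean ± SEM.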

[25] = Toxicity in C57Bl/6 mouse assessed as average body weight at 100 mg/kg, ip measured after 30 days (reference value: 27 +/ 3.2 g); assay type: organism-based; conditions: in vivo, 720 h, time 30 day
Mus musculus [26] = test: Radioprotective activity in C57Bl/6 mouse assessed as average body weight at 100 mg/kg, ip administered 5 min prior to gamma-irradation at 8.5 Gy and measured immediately (reference value: 25.4 +/- 2.6 g); assay type: functional
Mus musculus [27] = test: Radioprotective activity in C57Bl/6 mouse assessed as average body weight at 100 mg/kg, ip administered 5 min prior to gamma-irradation at 8.5 Gy and measured after 30 days; assay type: functional
[28] = Toxicity in C57Bl/6 mouse assessed as average body weight at 100 mg/kg, ip and measured immediately (reference value: 26.3 +/- 2.4 g); assay type: organism-based; conditions: in vivo
[29] = Toxicity in C57Bl/6 mouse assessed as adverse effects at 100 mg/kg, ip measured after 30 days; assay type: organism-based; conditions: in vivo, 720 h, time 30 day
Method in brief: (§3)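 Safety in C57Bl/6 mice (27 ± 3 g) given a single 100 mg/kg i.p. injection without irradiation. Deaths, adverse effects and body weight followed over 30 days against an untreated control group. Weight reported as change from day 0.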

[30] = Toxicity in C57Bl/6 mouse assessed as change in body weight at 100 mg/kg, ip measured after 30 days (reference value: 103 +/- 12 %); assay type: organism-based; conditions: in vivo, 720 h, time 30 day
Mus musculus [31] = test: Radioprotective activity in C57Bl/6 mouse assessed as body weight gain at 100 mg/kg, ip administered 5 min prior to gamma-irradation at 8.5 Gy measured after 30 days relative to control; assay type: functional
Mus musculus [32] = test: Radioprotective activity in C57Bl/6 mouse assessed as increase in absolute T-lymphocytes at 100 mg/kg, ip pretreated with compound for 5 min followed by gamma irradiation at 8.5 Gy and measured after 12 to 30 days by flow cytometry; assay type: functional, organism-based; method in brief: as §2
Mus musculus [33] = test: Radioprotective activity in C57Bl/6 mouse assessed as increase in absolute NK population at 100 mg/kg, ip pretreated with compound for 5 min followed by gamma irradiation at 8.5 Gy and measured after 12 to 30 days by flow cytometry; assay type: functional, organism-based; method in brief: as §2
Mus musculus [34] = test: Radioprotective activity in C57Bl/6 mouse assessed as median survival time at 100 mg/kg, ip administered 5 min prior to gamma-irradation at 8.5 Gy and measured after 30 days (reference value: 12 days); assay type: functional
[35] = Toxicity in C57Bl/6 mouse assessed as mouth death at 100 mg/kg, ip measured after 30 days; assay type: organism-based; conditions: in vivo, 720 h, time 30 day; method in brief: as §3

Structure (SMILES)	viability at 10 µM (MCF7 [1])	viability at 100 µM (MOLT-4 [2])	viability at 100 µM (MOLT-4 [3])	MTD (A549 [4])	viability at 100 µM (SAOS-2 [5])	viability at 100 µM (A549 [6])	viability at 10 µM (A2780 [7])	viability at 10 µM (A549 [8])	viability at 100 µM (MCF7 [9])	viability at 100 µM (A2780 [10])	viability at 10 µM (HeLa [11])	viability at 100 µM (HT-29 [12])	pIC50 (A549 [13])	viability at 48 h, 100 µM [14]	viability at 10 µM (HT-29 [15])	viability at 100 µM (HeLa [16])	viability at 10 µM (PANC-1 [17])	viability at 10 µM (MOLT-4 [18])	viability at 10 µM (Jurkat [19])	viability at 100 µM (Jurkat [20])	further results
OCCN1CCN(CC(O)COc2ccccc2)CC1 (stereo unspecified)	104%	57%	96%	0.59 mM	96%	99%	96%	97%	98%	96%	95%	97%	2.24	101%	97%	107%	90%	92%	104%	91%	viability at 100 µM (PANC-1 [21]): 108%; viability at 10 µM (SAOS-2 [22]): 102%; viability at 48 h, 10 µM [23]: 101%
OCCN1CCN(CC(O)COc2ccc3ccccc3c2)CC1 (stereo unspecified)	93%	65%	100%	0.02 mM	91%	102%	99%	102%	93%	91%	109%	103%	3.51	98%	92%	116%	101%	109%	97%	96%	viability at 100 µM (PANC-1 [21]): 95%; viability at 10 µM (SAOS-2 [22]): 98%; viability at 48 h, 10 µM [23]: 103%
COc1cc([N+](=O)[O-])ccc1OCC(O)CN1CCN(CCO)CC1 (stereo unspecified)	103%	59%	99%	0.78 mM	94%	105%	99%	93%	98%	95%	101%	111%	2.35	97%	99%	108%	92%	92%	101%	92%	Activity (Mus musculus [24]): Active; Activity [25]: 28.5 g; Activity (Mus musculus [26]): 26.1 g; Activity (Mus musculus [27]): 26.5 g; Activity [28]: 27.8 g; Activity [29]: Non-Toxic; Activity [30]: 103%; Activity (Mus musculus [31]): 101%; Activity (Mus musculus [32]): Active; Activity (Mus musculus [33]): Active; MST (Mus musculus [34]): 11 days; Activity [35]: Non-Toxic; viability at 100 µM (PANC-1 [21]): 105%; viability at 10 µM (SAOS-2 [22]): 103%; viability at 48 h, 10 µM [23]: 97%

From ChEMBL document CHEMBL4706495, “A novel class of small molecule inhibitors with radioprotective properties” (Eur J Med Chem, 2020)
